Screening results deposited in PubChem BioAssay by The Scripps Research Institute Molecular Screening Center.
OX1R antag-1 = OX1R (HCRTR1) antagonists, primary screen, fluorescence, CHO/OX1R cells, Fluo-8 calcium, orexin A; hit rate 0.43% among 330,000; AID 434989, 2010; Fluo-8 calcium fluorescence; inhibition, % at 5 µM;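 active = inhibition above its plate's threshold, mean inhibition of all tested compounds on the plate plus 3 SD, cut at about 37% in these data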;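 also: 0% = orexin A challenge wells and 100% = SB-334867-A antagonist wells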
GPR7 antag = GPR7 receptor antagonists, primary screen, cell-based, fluorescence, single concentration; GPR7-expressing cells, fluorescence antagonist assay; inhibition, % at 4.4 µM; hit rate 1.1% among 290,000; in the data active = inhibition above about 16%, passing the limit was not always enough;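 also: cells stimulated with the agonist NPW; 0% = agonist with vehicle and 100% = vehicle without agonist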
Target sequence (P48145 whole entry, looked up): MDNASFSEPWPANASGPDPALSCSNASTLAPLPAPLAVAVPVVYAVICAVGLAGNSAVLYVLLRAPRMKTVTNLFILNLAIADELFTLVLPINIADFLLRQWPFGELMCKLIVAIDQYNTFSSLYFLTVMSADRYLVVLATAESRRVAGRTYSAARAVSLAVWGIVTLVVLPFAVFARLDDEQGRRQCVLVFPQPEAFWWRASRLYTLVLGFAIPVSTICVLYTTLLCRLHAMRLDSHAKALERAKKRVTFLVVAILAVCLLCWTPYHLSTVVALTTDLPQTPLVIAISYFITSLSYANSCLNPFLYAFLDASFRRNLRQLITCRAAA
CHO parental Ca = ATP-evoked calcium signal inhibitors, parental CHO, primary screen, counter-screen for OX1R antagonist project, cell-based, fluorescence, Fluo-8 calcium dye | parental CHO-K1, ATP-induced calcium, Fluo-8 fluorescence | inhibition, % at 5.6 µM | hit rate 0.63% among 330,000 | AID 463079, 2010;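 active = inhibition above that plate's mean sample inhibition plus 3 SD, cut at about 26% in these data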;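 also: 0% = ATP-challenged DMSO wells and 100% = DMSO wells without ATP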
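Test system: parental CHO cells; detection: calcium-sensitive Fluo-8 fluorescence; evaluation: percent inhibition of calcium signal; also added: ATP as calcium-mobilizing challenge; repeats: one well per compound; control set: ATP-challenged DMSO wells low, unchallenged DMSO wells high; compound: single nominal dose of 5.6 µM per compound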
TAAR1 agonist = human TAAR1 agonists, primary screen, Fluo-8 calcium fluorescence, CHO RD-HGA16 cells. vehicle wells 0%, saturating PEA agonist 100%. activation, % at 3 µM. hit rate 0.99% among 360,000;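 active = activation above the mean activation of all test compounds in the run plus 3 SD, cut at about 38% in these data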
Target sequence (Q96RJ0 whole entry, looked up): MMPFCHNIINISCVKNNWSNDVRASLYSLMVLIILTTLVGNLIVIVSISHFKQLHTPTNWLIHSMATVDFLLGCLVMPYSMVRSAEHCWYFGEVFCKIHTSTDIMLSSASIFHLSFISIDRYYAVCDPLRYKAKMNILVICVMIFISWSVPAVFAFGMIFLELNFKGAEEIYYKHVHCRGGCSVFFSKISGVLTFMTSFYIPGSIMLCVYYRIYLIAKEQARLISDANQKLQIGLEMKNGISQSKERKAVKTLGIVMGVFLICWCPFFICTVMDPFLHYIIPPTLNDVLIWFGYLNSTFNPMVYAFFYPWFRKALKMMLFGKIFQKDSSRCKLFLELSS
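Assay system – CHO-derived RD-HGA16 cells with stable Gα16 and human TAAR1 · Compound dosing – one-point dosing at 3 µM (nominal) · Incubation – 17-24 h seeding, 75 min 37 °C dye, 30 min RT · Measured by – kinetic Fluo-8 calcium fluorescence · Control set – DMSO vehicle as 0%, PEA at EC100 as 100% · Repeats – single well for each compound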
TAAR1 antag = human TAAR1 antagonists, primary screen, Fluo-8 calcium fluorescence, CHO RD-HGA16 cells. Trace amine-associated receptor 1 (Homo sapiens), Q96RJ0. antagonist. inhibition, % at 3 µM. hit rate 1.5% among 360,000. AID 624466, 2012;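 active = inhibition above a per-plate cutoff, the mean inhibition of test compounds on that plate plus 3 SD, cut at about 49% in these data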;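 also: 0% = DMSO plus EC80 beta-PEA response and 100% = DMSO alone without agonist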
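Test system: hTAAR1-expressing CHO RD-HGA16 cells, Gα16-coupled; Probe or stimulus: EC80 β-phenethylamine stimulus; Compound dosing: single nominal final test compound concentration of 3 µM; Timing: 140 s kinetic read after compound, 140 s after agonist; Signal: Fluo-8 calcium-sensitive fluorescence; Measure: % inhibition of agonist calcium response; Controls: DMSO and EC80 PEA controls.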
OX1R antag-2 = antagonists of human orexin 1 receptor (OX1R). inhibition, % at 6.6 µM. hit rate 1.8% among 330,000. OX1R-expressing cells, FRET antagonist read-out. Orexin/Hypocretin receptor type 1 (Homo sapiens), O43613; in the data active = inhibition mostly above about 38%, no sharp cut-off; inactive = mostly below about 40%;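 also: 0% = agonist challenge alone and 100% = reference antagonist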
TAAR1 nonsel count = nonselective antagonists in TAAR1 counter-screen cells, counter-screen for hTAAR1 antagonist project, cell-based, fluorescence, calcium; shares compounds with TAAR1 antag; inhibition, % at 3 µM; counterscreen cell line, antagonist mode; AID 651780, 2012; hit rate 77% among 2,400; in the data active = inhibition above about 22%;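 also: CHO-Ga16 host cells stimulated with ATP at an EC80 level; 0% = agonist EC80 plus vehicle and 100% = vehicle without agonist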
TAAR1 ant conf = human TAAR1 antagonists, retest of hits, confirmation, cell-based, fluorescence; shares compounds with TAAR1 antag; TAAR1-expressing cells, fluorescence antagonist read-out; inhibition, % at 3 µM; hit rate 40% among 2,400; AID 651785, 2012; in the data active = inhibition above about 49%;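 also: CHO-Ga16 host cells challenged with agonist PEA near its EC80; 0% = agonist at EC80 plus vehicle and 100% = vehicle with no agonist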
Ga16 nonsel ag = calcium activation in Ga16-expressing cells, counter-screen for TAAR1 antagonist project, cell-based, fluorescence; agonist counterscreen; AID 651953, 2012; shares compounds with TAAR1 antag; hit rate 18% among 2,400; activation, % at 3 µM; in the data active = activation above about 12%;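 also: 0% = vehicle wells and 100% = saturating stimulus response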
TAAR1 ag counter = TAAR1 activation by candidate antagonists – cell-based, fluorescence, counter-screen for TAAR1 antagonist project. hit rate 2% among 2,400. activation, % at 3 µM. shares compounds with TAAR1 antag. hTAAR1 cell line, agonist mode; in the data active = activation above about 37%;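 also: CHO cells stably expressing TAAR1 with calcium dye readout; 0% = DMSO vehicle and 100% = full agonist response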
* = called active by the depositor. Shown are actives, neighbours in structure and some others; about 4.6% of the full set was active somewhere.

Cc1ccc(CNC(=O)CCC(=O)n2ncc3cc(C)ccc32)cc1 was read as OX1R antag-1 -3.2, GPR7 antag -6.0, CHO parental Ca 7.4, TAAR1 agonist -2.7, TAAR1 antag -18.2 and OX1R antag-2 2.5.
`Cc1nn(Cc2c(F)c(F)c(F)c(F)c2F)c(C)c1NC(=O)c1cccc(COc2ccccc2Cl)c1` gave OX1R antag-1 -26.5, GPR7 antag -6.3, CHO parental Ca -23.1, TAAR1 agonist 3.0, TAAR1 antag -5.0 and OX1R antag-2 1.4.
O=C(CSc1ncnc2c1nnn2-c1ccc(F)cc1)NCc1ccco1 was read as OX1R antag-1 -3.8, GPR7 antag -4.2, CHO parental Ca -5.7, TAAR1 agonist 37.2, TAAR1 antag 63.7*, OX1R antag-2 17.9, TAAR1 nonsel count 14.3, TAAR1 ant conf 9.3, Ga16 nonsel ag 5.2 and TAAR1 ag counter -1.6.
COc1cccc(CN2CCN(C(=O)c3cc(-c4ccncc4)nc4ccc(C)cc34)CC2)c1 was read as OX1R antag-1 -38.0, GPR7 antag -20.8, CHO parental Ca -26.0, TAAR1 agonist 14.4, TAAR1 antag 77.1*, OX1R antag-2 8.0, TAAR1 nonsel count 24.2*, TAAR1 ant conf 45.6, Ga16 nonsel ag 8.9 and TAAR1 ag counter 9.6.
Screening COC(=O)C1=C(C)N(Cc2cccc(C(F)(F)F)c2)C(=NCc2ccc(OC)cc2)NC1c1cccc(Cl)c1 (centres undefined) returned TAAR1 agonist 33.5 and TAAR1 antag 48.4.
`Cc1ccc(-n2c(C)cc(/C=N/Nc3ccc([N+](=O)[O-])cn3)c2C)cc1` gave OX1R antag-1 -17.6, GPR7 antag 0.7, CHO parental Ca -10.8, OX1R antag-2 23.1, TAAR1 nonsel count 3.6 and Ga16 nonsel ag 0.0.
Screening CC(=O)N1N=C(c2cccc(O)c2)CC1c1cccs1 (centres undefined) returned GPR7 antag -4.0, TAAR1 agonist 16.5, TAAR1 antag 70.6*, TAAR1 nonsel count 18.2, TAAR1 ant conf 43.9, Ga16 nonsel ag 7.2 and TAAR1 ag counter 12.1.
COC(=O)c1ccccc1NC(=S)N1CCN(C2CCCCC2)CC1 was read as OX1R antag-1 -8.3, GPR7 antag -6.1, CHO parental Ca -6.7, TAAR1 agonist 1.9, TAAR1 antag 9.7 and OX1R antag-2 6.2.
COc1ccc(C2CC(=O)C(C=NCCN3CCN(C(C)=O)CC3)=C(O)C2)cc1 (centres undefined) was read as OX1R antag-1 3.1, GPR7 antag -7.8, CHO parental Ca -5.6, TAAR1 agonist 11.8, TAAR1 antag -6.5 and OX1R antag-2 7.6.
`CC(=O)N1c2ccc(S(=O)(=O)N3CCCC(C(=O)N4CCCCC4)C3)cc2CC1C` (centres undefined) gave OX1R antag-1 -11.4, GPR7 antag -1.3, CHO parental Ca -3.0, TAAR1 agonist 0.3, TAAR1 antag -4.0 and OX1R antag-2 7.4.
For CCN(CC)CCNC(=O)c1nn(-c2ccc(Cl)cc2)c2c1CCc1cc(OC)ccc1-2 the results were TAAR1 agonist 28.2 and TAAR1 antag -25.3.
For COc1ccc(C(=O)c2cnc3ccccc3c2-c2ccccc2)cc1 the results were OX1R antag-1 -26.7, GPR7 antag -10.9, CHO parental Ca -27.4, TAAR1 agonist 10.9, TAAR1 antag 56.6*, OX1R antag-2 40.9, TAAR1 nonsel count 21.3, TAAR1 ant conf 43.5, Ga16 nonsel ag 3.9 and TAAR1 ag counter -0.1.
`COc1ccc(-c2ccc(/C=N/N3C(=O)C4C5C=CC(C6CC56)C4C3=O)o2)c([N+](=O)[O-])c1` (centres undefined) gave OX1R antag-1 1.4, GPR7 antag 5.3, CHO parental Ca -14.3, TAAR1 agonist 17.4, TAAR1 antag 56.2*, OX1R antag-2 15.6, TAAR1 nonsel count 30.8*, TAAR1 ant conf 51.8*, Ga16 nonsel ag 9.9 and TAAR1 ag counter 9.5.
For COc1ccc(C(C(=O)NCC2CCCO2)N(Cc2cccs2)C(=O)c2snc(C(N)=O)c2N)cc1 (centres undefined) the results were OX1R antag-1 -16.4, GPR7 antag -7.7, CHO parental Ca -35.9, TAAR1 agonist 18.7, TAAR1 antag 59.0*, OX1R antag-2 17.9, TAAR1 nonsel count 23.2*, TAAR1 ant conf 58.3*, Ga16 nonsel ag 26.7* and TAAR1 ag counter 11.7.
Screening OC(c1ccc(Cl)c(F)c1)c1ncc(-c2ccc(Oc3ccccc3)cc2)[nH]1 (centres undefined) returned TAAR1 agonist 1.3 and TAAR1 antag 28.2.
Screening COc1cc(/C=N/n2cnnc2)ccc1OC(=O)c1ccncc1 returned OX1R antag-1 -7.3, GPR7 antag -7.9, CHO parental Ca -10.9, TAAR1 agonist 1.7, TAAR1 antag 106.7*, OX1R antag-2 2.5, TAAR1 nonsel count 6.2, TAAR1 ant conf 3.6, Ga16 nonsel ag 0.6 and TAAR1 ag counter -0.7.
Screening O=C(O)CNS(=O)(=O)c1ccc2c(c1)C(=O)c1cc(S(=O)(=O)NCC(=O)O)ccc1-2 returned GPR7 antag -26.3, TAAR1 agonist 4.5 and TAAR1 antag -29.2.
For O=C(c1cc(-c2ccncc2)nc2ccccc12)N1CCN(Cc2ccccc2)CC1 the results were OX1R antag-1 2.0, CHO parental Ca -24.8, TAAR1 agonist 18.6, TAAR1 antag 57.5*, OX1R antag-2 19.0, TAAR1 nonsel count 18.6, TAAR1 ant conf 39.7, Ga16 nonsel ag 11.6* and TAAR1 ag counter 13.6.
CNC(=O)CSc1n[nH]c(-c2cc(Cl)ccc2OC)n1 was read as OX1R antag-1 -12.4, GPR7 antag -12.9, CHO parental Ca -4.0, TAAR1 agonist 1.9, TAAR1 antag -7.6 and OX1R antag-2 12.8.
